# Screens deposited in PubChem by Columbia University Molecular Screening Center.
# Shown is part of a subset that was picked to be rich in hits.
# Insulin prom act: TRM-6 insulin promoter activation | 0.81% of 130,000 active | TRM-6 cells (human fetal islet line), insulin promoter eGFP reporter, imaging; plate-scaled: unstimulated 0, stimulated control 100 | activation, % at 2 µM | AID 1296;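 active = activation at 2 µM above a set limit, confirmed on inspection of the cell images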;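 also: share of cells whose green reporter signal exceeds an intensity cutoff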
#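 Assay system: TRM-6 human fetal islet cells, insulin promoter–eGFP reporter; Also added: 0.75 µM tamoxifen as reporter inducer; Schedule: 15 h tamoxifen pre-treatment, 48 h compound treatment at 37 °C; Signal: fixed-cell fluorescence microscopy, eGFP plus Hoechst; Read-out: percent activation from GFP-positive cell fraction; Control set: stimulated and unstimulated wells.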
# Active calls of the source: *.
SMILES,Insulin prom act
COc1ccccc1CN=C1Nc2ccccc2CS1,4
O=C(CSc1nnc(-c2ccncc2)n1CC1CCCO1)NCc1ccccc1 (stereo unspecified),-8
Cc1cc(NCCO)c2ccccc2n1,-5
S=c1[nH]nc(COc2ccc3ccccc3c2)o1,107
COc1cccc(CSc2nnc(-c3ccc(F)cc3)o2)c1,6
CC(C)CNC(=O)c1cccc(NC(=O)C2CCCO2)c1 (stereo unspecified),438*
